# Source: paper PMC5693607 (Cell chemical biology, 2017)
# Tests used:
# [1] = target: T1, HDAC3 (Homo sapiens, UniProt O15379); format: cell-based; conditions: MDA-MB-231 cells, inhibitor 2–12 hours; for photomate labeling (engagement) of HDAC3 after inhibitor treatment: then photomate 10 µM
# How it was run: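 MDA-MB-231 cells were grown 2 days in complete medium, then treated with inhibitor. They were then either lysed directly for Western blot or photolabeled: 10 µM probe for 40 min at 37 °C, ± SAHA 200 µM competitor, then 366 nm irradiation at 4 °C. Lysate (35.2 µg) was clicked to an 800 nm IRDye azide and separated on gel. HDAC3 was co-stained by antibody and imaged at 700/800 nm.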
# [2] = system: recombinant class I and II HDACs; assay: Photolabeling of recombinant proteins, gel based visualization; format: binding
# [3] = target: T1, HDAC3; assay: Treatment followed by in situ photolabeling and Western blot, MCF-7 cells; format: cell-based
# How it was run: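 MCF-7 cells received TNF-α or vehicle, then photomate 10 µM (± SAHA 200 µM) for 40 min at 37 °C. They were irradiated at 366 nm (35 J/cm2) at 4 °C. Lysate (35.2 µg) was clicked to azide 800CW IRDye (90 min rt), gel-separated and fluorescence-imaged. HDAC3 and phospho-HDAC3 were detected by Western blot with IRDye secondaries.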
# Target sequence in this assay (O15379 whole entry): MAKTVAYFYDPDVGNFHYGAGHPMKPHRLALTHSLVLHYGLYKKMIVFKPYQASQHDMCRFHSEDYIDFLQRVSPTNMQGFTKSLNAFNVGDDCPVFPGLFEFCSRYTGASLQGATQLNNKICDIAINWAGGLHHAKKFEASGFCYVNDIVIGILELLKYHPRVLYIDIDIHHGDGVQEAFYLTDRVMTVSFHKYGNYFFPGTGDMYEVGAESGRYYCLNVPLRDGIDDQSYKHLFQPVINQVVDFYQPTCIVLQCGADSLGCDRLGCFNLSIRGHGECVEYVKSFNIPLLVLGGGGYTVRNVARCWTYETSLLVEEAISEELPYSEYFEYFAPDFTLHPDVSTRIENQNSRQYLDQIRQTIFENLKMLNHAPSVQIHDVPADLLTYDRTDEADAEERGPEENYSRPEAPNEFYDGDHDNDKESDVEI
# Target sequence in this assay (O75376 whole entry partner): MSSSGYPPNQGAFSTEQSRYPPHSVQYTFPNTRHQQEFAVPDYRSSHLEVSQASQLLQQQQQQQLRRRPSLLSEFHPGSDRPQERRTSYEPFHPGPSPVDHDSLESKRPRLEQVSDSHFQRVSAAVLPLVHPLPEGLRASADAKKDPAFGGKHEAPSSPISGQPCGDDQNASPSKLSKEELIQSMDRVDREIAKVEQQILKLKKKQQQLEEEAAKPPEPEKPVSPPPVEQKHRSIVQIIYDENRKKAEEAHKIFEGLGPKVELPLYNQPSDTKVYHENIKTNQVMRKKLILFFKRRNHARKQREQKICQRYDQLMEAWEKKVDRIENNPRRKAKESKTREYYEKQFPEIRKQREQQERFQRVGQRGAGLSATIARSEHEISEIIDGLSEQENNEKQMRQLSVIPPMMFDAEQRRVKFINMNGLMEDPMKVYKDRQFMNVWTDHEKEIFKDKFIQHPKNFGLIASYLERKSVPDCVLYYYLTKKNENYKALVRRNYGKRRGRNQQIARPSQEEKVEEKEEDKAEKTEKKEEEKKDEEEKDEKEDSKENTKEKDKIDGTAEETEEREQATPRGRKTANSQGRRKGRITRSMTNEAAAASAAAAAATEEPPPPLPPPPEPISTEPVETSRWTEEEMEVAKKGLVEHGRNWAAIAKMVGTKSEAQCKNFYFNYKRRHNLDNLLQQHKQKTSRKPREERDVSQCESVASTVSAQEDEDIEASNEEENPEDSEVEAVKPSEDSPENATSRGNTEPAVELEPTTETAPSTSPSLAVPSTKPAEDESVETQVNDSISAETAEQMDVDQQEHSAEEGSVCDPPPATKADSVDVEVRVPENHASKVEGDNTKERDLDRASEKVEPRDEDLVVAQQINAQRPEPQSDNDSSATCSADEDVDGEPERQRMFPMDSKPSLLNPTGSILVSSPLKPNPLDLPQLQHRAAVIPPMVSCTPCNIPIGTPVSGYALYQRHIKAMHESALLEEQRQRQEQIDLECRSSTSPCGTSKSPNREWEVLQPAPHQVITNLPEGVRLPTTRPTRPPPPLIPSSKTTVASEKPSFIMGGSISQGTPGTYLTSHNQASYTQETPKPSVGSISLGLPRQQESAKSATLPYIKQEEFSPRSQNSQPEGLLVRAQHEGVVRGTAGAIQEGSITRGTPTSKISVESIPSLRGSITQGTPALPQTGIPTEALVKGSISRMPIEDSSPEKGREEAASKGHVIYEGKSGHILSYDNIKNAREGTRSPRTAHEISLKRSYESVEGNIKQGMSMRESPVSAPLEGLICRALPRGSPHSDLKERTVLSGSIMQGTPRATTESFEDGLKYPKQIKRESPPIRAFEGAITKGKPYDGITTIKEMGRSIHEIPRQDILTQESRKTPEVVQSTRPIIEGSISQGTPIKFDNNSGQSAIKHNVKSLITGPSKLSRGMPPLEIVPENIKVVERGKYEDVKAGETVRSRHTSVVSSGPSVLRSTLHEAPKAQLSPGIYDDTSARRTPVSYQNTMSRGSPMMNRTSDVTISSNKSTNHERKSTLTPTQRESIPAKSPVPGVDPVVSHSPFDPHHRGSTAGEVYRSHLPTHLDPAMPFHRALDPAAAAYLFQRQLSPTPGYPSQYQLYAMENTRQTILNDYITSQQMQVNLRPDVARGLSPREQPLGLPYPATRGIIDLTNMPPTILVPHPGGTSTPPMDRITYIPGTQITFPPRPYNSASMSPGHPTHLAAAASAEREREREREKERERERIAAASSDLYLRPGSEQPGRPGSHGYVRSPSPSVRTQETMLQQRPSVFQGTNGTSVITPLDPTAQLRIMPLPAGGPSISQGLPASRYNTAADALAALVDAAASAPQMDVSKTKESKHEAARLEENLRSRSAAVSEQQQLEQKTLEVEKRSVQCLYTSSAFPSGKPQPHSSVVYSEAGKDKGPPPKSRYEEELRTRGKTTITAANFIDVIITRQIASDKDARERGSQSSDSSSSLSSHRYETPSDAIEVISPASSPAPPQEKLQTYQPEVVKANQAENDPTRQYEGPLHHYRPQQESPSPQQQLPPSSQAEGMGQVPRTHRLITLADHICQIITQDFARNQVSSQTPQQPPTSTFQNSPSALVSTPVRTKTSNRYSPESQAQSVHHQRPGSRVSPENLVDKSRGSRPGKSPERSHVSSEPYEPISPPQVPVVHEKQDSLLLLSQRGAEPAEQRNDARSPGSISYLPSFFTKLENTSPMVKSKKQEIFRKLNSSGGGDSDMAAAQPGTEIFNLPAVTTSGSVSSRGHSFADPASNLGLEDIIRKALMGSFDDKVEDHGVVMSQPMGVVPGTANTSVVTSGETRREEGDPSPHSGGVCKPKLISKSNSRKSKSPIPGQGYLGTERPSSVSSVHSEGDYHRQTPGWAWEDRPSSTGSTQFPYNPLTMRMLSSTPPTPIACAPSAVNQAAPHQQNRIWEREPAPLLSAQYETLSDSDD
# Target sequence in this assay (O60907 whole entry partner): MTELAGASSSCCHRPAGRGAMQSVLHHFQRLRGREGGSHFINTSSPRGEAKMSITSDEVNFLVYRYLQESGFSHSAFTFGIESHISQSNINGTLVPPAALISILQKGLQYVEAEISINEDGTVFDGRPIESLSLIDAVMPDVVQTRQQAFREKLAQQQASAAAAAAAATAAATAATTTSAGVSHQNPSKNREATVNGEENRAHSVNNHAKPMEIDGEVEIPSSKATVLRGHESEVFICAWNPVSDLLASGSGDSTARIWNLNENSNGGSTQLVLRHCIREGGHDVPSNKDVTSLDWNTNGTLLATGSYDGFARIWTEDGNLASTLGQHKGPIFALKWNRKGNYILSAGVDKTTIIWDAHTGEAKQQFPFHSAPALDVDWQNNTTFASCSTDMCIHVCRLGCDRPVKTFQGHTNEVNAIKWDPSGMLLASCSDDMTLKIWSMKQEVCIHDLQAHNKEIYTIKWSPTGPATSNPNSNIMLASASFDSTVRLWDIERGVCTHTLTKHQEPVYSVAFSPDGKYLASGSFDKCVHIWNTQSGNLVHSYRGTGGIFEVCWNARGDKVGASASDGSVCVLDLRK
# Target sequence in this assay (Q13227 whole entry partner): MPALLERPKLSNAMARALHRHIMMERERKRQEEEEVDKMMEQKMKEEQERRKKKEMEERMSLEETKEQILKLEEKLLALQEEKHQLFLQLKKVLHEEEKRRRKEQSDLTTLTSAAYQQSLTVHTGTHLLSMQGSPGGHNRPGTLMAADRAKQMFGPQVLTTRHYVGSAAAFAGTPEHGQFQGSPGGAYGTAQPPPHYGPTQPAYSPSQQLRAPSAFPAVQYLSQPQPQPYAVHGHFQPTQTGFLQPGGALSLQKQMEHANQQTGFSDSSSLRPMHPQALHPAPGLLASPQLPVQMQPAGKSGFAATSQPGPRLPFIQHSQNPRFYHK
# [4] = target: recombinant HDAC4 (Homo sapiens, UniProt P56524); assay: Fluorogenic enzymatic assay, recombinant HDAC4; format: biochemical
# Chain of recombinant HDAC4 (P56524 whole entry): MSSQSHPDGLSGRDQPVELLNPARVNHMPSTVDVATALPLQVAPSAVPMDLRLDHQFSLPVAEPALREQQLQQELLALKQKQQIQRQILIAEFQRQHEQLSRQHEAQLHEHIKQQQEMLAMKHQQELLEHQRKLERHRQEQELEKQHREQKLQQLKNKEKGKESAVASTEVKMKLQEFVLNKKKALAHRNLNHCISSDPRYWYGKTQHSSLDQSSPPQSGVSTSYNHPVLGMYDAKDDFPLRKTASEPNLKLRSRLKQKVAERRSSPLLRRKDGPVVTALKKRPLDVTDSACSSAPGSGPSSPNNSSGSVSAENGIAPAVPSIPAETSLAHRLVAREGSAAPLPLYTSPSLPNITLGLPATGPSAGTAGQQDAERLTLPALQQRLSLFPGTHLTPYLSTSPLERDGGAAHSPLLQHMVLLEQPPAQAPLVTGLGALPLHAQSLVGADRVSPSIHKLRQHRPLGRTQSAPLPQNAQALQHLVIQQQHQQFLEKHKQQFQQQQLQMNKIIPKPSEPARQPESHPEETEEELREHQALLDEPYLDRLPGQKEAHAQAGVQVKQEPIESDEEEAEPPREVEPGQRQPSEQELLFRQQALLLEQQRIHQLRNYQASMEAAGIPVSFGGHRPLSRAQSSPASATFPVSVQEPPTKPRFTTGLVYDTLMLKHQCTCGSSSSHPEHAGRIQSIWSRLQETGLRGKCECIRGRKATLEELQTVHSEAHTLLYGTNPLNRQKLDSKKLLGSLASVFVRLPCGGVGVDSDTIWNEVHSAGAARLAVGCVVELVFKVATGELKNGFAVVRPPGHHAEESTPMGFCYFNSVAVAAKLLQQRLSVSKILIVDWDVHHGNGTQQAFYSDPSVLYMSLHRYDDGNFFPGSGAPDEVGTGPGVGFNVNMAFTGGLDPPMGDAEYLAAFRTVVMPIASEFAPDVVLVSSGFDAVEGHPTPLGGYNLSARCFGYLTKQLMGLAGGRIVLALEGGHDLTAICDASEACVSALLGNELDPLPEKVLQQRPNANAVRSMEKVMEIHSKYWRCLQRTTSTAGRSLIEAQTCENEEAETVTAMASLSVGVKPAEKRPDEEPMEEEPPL
# [5] = system: class I and II HDACs; format: cell-based, Human; conditions: seven breast cancer cell lines, photomate 10 µM
# How it was run: (§1)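 Cells at 90% confluence were pretreated with SAHA (200 µM) or DMSO, then given photomate 10 µM for 40 min at 37 °C. They were cooled to 4 °C and irradiated at 366 nm (35 J/cm2). Lysate (1 mg) was clicked to azide-biotin (1.5× probe; TCEP, TBTA, CuSO4; 90 min rt), then enriched on streptavidin beads and in-gel digested. Proteins reduced ≥50% by SAHA were scored.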
# [6] = target: T2, class I and II HDACs (Homo sapiens, UniProt O15379); format: cell-based; conditions: P<.0001
# T2 sequence (O15379 whole entry): as the sequence (O15379 whole entry) above
# How it was run: as §1
# [7] = target: T1, HDAC3; assay: Fluorogenic enzymatic assay, recombinant HDAC3; format: biochemical
# How it was run: (§2)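 Deacetylase activity of recombinant human class I HDAC isoforms was measured with a fluorogenic assay following previously published procedures. Inhibition is reported as log IC50, as the average ± s.e. of n=3.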
# Target sequence in this assay (O15379 whole entry): as above
# Target sequence in this assay (Q9Y618 395-489 partner limits assumed): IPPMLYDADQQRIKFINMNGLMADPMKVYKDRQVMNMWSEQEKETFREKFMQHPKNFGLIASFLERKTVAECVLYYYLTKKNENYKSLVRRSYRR
# [8] = system: class I and II HDACs; assay: In situ photolabeling of MCF-7 cells, enrichment, Western blot and MS/MS; format: cell-based, Human; conditions: MCF-7 cells
# How it was run: (§3)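 MCF-7 cells at 90% confluence were pretreated with SAHA (200 µM) or DMSO, then given 10 µM test compound for 40 min at 37 °C. Cells were cooled to 4 °C, irradiated at 366 nm (35 J/cm2) and lysed in HEPES pH 7.5 buffer. Lysate was click-conjugated to biotin azide (CuSO4/TBTA/TCEP, 90 min, rt), then streptavidin-enriched for Western blot or in-gel tryptic MS/MS. A hit was a protein reduced ≥50% by SAHA and absent in DMSO controls.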
# [9] = target: T2, class I and II HDACs; assay: as above; format: cell-based; conditions: MCF-7 cells and other luminal cell types
# How it was run: as §3
# [10] = target: T3, recombinant HDAC8 (Homo sapiens, UniProt Q9BY41); assay: Fluorogenic enzymatic assay, recombinant HDAC8; format: biochemical
# T3 sequence (Q9BY41 1-377): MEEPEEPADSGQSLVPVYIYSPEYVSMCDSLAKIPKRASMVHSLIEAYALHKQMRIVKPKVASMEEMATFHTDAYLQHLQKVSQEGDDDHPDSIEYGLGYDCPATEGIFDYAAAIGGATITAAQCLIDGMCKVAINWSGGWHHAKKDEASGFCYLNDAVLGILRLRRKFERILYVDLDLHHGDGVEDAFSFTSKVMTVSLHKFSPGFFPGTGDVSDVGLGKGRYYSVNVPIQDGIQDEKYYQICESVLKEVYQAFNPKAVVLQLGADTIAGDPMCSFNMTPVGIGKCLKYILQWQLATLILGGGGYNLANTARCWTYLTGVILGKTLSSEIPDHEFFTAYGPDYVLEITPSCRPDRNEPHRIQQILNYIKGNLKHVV
# How it was run: as §2
# [11] = target: recombinant HDAC1 (Homo sapiens, UniProt Q13547); assay: Fluorogenic enzymatic assay, recombinant HDAC1; format: biochemical
# How it was run: as §2
# [12] = target: recombinant HDAC2 (Homo sapiens, UniProt Q92769); assay: Fluorogenic enzymatic assay, recombinant HDAC2; format: biochemical
# How it was run: as §2
# [13] = system: TNBC cells; assay: Efficacy in breast cancer cells; format: cell-based, Human; conditions: Figure S2B
# [14] = MCF-7 cells stimulated with TNF-α, compared to TNF-α alone
HDAC3 phosphorylation after inhibitor treatment [1],photomate labeling (engagement) of HDAC3 after inhibitor treatment [1],photomate labeling of HDAC3 after treatment ([3]; MCF-7 cells),Compound,other results
–,no change,–,O=C(c1ccc(Nc2nccc(-c3cc4ccccc4s3)n2)cc1)N1CCC(N2CCCC2)CC1 [IKK-16],–
complete loss of HDAC3 phosphorylation,abolished the labeling of HDAC3,–,Oc1c2ccccc2c2c3c(cccc13)N=N2 [SP600125],–

# Further lines, the compound ahead of its results:
Compound,HDAC3 phosphorylation after inhibitor treatment [1],photomate labeling (engagement) of HDAC3 after inhibitor treatment [1],photomate labeling of HDAC3 after treatment ([3]; MCF-7 cells),other results
COc1ccc(CNC(=O)Nc2ncc([N+](=O)[O-])s2)cc1 [AR-A014418],did not affect,did not affect,–,–
O=c1cc(N2CCOCC2)oc2c(-c3ccccc3)cccc12 [LY294002],Neither of the compounds induced any change,Neither of the compounds induced any change,–,–
"O=C(CCCCCCC(=O)Nc1ccccc1)NO [SAHA, suberoyl anilide hydroxamic acid]",–,–,–,"photomate labeling of HDAC isoforms upon co-incubation with competitor ([2]; SAHA 200 µM, photomate 10 µM): Labeling of all HDAC isoforms was lost"
Oc1ccc(-c2nc(-c3ccncc3)c(-c3ccc(F)cc3)[nH]2)cc1 [SB202190],–,increased labeling,–,–
Brc1c(Br)c(Br)c2n[nH]nc2c1Br [TBB],Neither of the compounds induced any change,Neither of the compounds induced any change,–,–
CCOc1nc(NC(=O)Cc2cc(OC)ccc2OC)cc(N)c1C#N [TCS 6o],decreased,decreased,–,"HDAC3 phosphorylation, JNK inhibitor pretreatment then TNF-α [3, 14]: decrease in HDAC3 labeling and phosphorylation; photomate labeling of HDAC3, JNK inhibitor pretreatment then TNF-α [3, 14]: decrease in HDAC3 labeling and phosphorylation"
"C#CCN(CCCCCC(=O)NO)Cc1c(F)c(F)c(N=[N+]=[N-])c(F)c1F [photomate, 6-((4-Azido-2,3,5,6-tetrafluorobenzyl)(prop-2-yn-1-yl)amino)-N-hydroxyhexanamide]",–,–,–,"IC50 [4]: 20100 nM; HDAC isoforms enriched across cell lines [5]: ubiquitously targeted and enriched HDAC1, 2 and 9 from every cell line; HDAC3 enriched from TNBC cell lines in comparison to luminal subtypes [6]: increased amounts of HDAC3 were enriched from TNBC cell lines; IC50 [7]: 109 nM; HDAC targets identified by MS/MS and Western blot [8]: HDAC1 and 2 were the only HDAC targets; engagement of HDAC3 in cells [9]: could not be detected; relative potency or affinity based on inhibition or labeling (isoform selectivity) ([2]; recombinant HDAC1, 2, 3, 8 and 4): nonselective for HDAC1, 2 and 3 but shows decreased potency and affinity with respect to HDAC8 and the class II HDAC4; IC50 [10]: 2270 nM; IC50 [11]: 417 nM; IC50 [12]: 132 nM; efficacy in TNBC cells [13]: increased efficacy in TNBC cells"
CC/C(=C(\c1ccccc1)c1ccc(OCCN(C)C)cc1)c1ccccc1 [tamoxifen],–,–,no increase,HDAC3 phosphorylation after treatment ([3]; MCF-7 cells): no increase
EGF: MAPK stimulating growth factor,–,–,had no effect,–
IGF-1: MAPK stimulating growth factor,–,–,had no effect,–
TNF-α,–,–,induces specific labeling of HDAC3,–
